Experimental findings from paper PMC3975472 (Biomolecules & Therapeutics, 2014) are described below.

The structures appear in SMILES notation. Where a name gives a salt, the structure may show the parent alone.

The target in data set [1] is CYP2C19 (Homo sapiens, UniProt P33261). In words: Cocktail probe assay in pooled HLMs: CYP2C19-catalyzed omeprazole 5-hydroxylase. In kind it is in vitro ADME. Particulars: pre-incubation 20 min with NADPH, mean of duplicates. The gist of the method: (§1)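 Pooled HLMs (0.1 mg) in 0.1 M potassium phosphate, pH 7.4, with cocktail probe substrates, NADPH-generating system and test compound (0.1–25 μM, six levels). Pre-incubation with NADPH for 0 or 15 min (reference inhibitor: 20 min), then 60 min at 37°C. Stopped with acidified acetonitrile plus terfenadine internal standard; metabolites by LC-MS/MS (MRM). IC50 from percent activity vs log[I]; duplicates.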
CYP2C19, sequence (P33261 whole entry): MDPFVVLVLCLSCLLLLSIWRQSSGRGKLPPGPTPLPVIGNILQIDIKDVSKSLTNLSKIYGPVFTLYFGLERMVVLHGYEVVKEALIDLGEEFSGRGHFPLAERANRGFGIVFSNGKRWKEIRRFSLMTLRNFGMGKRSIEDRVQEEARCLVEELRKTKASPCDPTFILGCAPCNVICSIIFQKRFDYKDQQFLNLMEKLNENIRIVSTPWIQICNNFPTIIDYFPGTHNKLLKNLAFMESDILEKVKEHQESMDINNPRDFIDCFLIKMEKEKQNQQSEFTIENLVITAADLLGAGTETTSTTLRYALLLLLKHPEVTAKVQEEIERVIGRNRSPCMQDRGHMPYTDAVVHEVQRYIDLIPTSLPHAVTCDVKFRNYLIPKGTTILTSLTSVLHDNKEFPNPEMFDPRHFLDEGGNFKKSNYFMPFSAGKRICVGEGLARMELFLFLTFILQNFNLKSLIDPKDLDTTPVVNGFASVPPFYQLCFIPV

Data set [2] deals with T1, CYP1A2 (Homo sapiens, UniProt P05177).
T1 sequence (P05177 1-516): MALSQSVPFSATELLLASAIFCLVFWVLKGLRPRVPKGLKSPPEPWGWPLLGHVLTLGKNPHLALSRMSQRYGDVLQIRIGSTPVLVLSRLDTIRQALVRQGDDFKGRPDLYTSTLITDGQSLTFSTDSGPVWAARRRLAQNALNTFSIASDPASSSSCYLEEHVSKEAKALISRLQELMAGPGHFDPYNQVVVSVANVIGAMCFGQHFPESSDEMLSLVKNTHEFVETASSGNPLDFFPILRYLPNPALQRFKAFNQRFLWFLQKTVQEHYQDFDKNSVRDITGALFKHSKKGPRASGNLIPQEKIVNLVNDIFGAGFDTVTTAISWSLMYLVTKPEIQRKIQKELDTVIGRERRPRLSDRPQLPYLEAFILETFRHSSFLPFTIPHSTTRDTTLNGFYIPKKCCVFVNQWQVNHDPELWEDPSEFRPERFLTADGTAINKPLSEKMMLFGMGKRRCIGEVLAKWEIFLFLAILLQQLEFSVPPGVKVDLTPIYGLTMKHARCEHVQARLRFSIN
In words: Cocktail probe assay in pooled HLMs: CYP1A2-catalyzed phenacetin O-deethylase. Format: in vitro ADME. Particulars: pre-incubation 20 min with NADPH, mean of duplicates. An outline of the steps:
as §1

For data set [3], the target named is CYP2C9 (Homo sapiens, UniProt P11712). In words: Cocktail probe assay in pooled HLMs: CYP2C9-catalyzed diclofenac 4′-hydroxylase. In kind it is in vitro ADME. Particulars: pre-incubation 20 min with NADPH, mean of duplicates. An outline of the steps:
as §1

Data set [4] has as its target CYP2E1 (Homo sapiens, UniProt P05181). In kind it is in vitro ADME. Particulars: IC50, HLMs, pre-incubation 20 min with NADPH, mean of duplicates. The gist of the method:
as §1

For data set [5], the target named is CYP2D6 (Homo sapiens, UniProt P10635). Format: in vitro ADME. Particulars: IC50, HLMs, pre-incubation 20 min with NADPH, mean of duplicates. The gist of the method: as §1
CYP2D6, sequence (P10635 whole entry): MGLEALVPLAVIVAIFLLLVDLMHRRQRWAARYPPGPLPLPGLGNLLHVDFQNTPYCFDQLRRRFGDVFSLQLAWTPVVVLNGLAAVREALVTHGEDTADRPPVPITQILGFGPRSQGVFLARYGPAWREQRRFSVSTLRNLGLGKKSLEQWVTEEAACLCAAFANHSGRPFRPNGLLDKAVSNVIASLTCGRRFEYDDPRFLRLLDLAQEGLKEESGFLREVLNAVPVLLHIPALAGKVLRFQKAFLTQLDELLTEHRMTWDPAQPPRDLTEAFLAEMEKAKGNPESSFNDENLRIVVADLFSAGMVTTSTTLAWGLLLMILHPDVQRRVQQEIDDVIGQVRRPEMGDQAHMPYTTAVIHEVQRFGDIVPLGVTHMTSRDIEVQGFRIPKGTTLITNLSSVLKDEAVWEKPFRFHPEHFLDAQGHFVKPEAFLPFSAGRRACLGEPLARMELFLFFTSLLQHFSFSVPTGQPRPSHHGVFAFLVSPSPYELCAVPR
In data set [6] the target is T2, CYP2C8 (Homo sapiens, UniProt P10632).
T2 sequence (P10632 1-490): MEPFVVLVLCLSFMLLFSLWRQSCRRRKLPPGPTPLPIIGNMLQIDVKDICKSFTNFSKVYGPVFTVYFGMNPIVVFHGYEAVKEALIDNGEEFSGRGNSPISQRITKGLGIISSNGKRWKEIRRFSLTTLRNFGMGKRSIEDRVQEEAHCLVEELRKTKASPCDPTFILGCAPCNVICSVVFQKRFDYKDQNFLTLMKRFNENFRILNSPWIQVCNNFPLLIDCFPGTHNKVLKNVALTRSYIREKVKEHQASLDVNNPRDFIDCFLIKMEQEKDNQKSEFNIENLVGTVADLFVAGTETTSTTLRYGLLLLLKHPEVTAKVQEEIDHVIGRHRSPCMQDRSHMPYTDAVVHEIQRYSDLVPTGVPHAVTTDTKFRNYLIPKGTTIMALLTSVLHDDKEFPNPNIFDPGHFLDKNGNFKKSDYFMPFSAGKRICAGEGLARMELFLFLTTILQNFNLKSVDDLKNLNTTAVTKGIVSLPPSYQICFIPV
In words: Cocktail probe assay in pooled HLMs: CYP2C8-catalyzed amodiaquine N-deethylase. Particulars: pre-incubation 20 min with NADPH, mean of duplicates. Format: in vitro ADME. An outline of the steps:
as §1

For data set [7], the target named is T3, CYP2B6 (Homo sapiens, UniProt P20813).
T3 sequence (P20813 1-491): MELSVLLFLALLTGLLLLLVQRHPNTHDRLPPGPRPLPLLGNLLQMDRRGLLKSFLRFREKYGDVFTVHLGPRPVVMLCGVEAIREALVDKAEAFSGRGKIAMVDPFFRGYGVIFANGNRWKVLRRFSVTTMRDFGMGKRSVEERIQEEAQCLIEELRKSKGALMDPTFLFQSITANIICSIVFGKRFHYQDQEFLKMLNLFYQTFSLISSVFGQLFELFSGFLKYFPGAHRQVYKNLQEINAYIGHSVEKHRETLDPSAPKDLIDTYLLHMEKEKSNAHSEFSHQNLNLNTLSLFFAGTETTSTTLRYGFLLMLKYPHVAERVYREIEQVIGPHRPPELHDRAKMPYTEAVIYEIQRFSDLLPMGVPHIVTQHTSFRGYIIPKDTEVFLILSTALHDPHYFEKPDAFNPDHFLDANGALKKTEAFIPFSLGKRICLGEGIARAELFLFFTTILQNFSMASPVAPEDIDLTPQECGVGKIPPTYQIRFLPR
In words: Cocktail probe assay in pooled HLMs: CYP2B6-catalyzed bupropion hydroxylase. Format: in vitro ADME. Particulars: pre-incubation 20 min with NADPH, mean of duplicates. The gist of the method:
as §1

Data set [8] concerns the target T4, CYP2A6 (Homo sapiens, UniProt P11509).
T4 sequence (P11509 1-494): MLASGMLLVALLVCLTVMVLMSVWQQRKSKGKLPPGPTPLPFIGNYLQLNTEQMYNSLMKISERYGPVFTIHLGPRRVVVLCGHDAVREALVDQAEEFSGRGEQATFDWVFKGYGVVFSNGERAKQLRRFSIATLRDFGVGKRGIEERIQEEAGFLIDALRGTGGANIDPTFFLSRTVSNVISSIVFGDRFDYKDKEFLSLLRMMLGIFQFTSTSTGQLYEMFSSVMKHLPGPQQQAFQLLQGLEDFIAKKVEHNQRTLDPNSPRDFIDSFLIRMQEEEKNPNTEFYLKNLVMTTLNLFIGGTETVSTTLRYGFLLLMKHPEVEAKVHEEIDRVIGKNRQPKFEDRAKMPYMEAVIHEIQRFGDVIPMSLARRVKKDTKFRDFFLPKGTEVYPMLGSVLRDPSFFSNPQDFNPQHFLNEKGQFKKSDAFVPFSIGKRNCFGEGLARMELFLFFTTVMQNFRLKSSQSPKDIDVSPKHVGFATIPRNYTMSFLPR
In words: Cocktail probe assay in pooled HLMs: CYP2A6-catalyzed coumarin 7-hydroxylase. In kind it is in vitro ADME. Particulars: pre-incubation 20 min with NADPH, mean of duplicates. The gist of the method:
as §1

Data set [9] deals with 9 cytochrome P450 (CYP) family members (CYP1A2, CYP2A6, CYP2B6, CYP2C8, CYP2C9, CYP2C19, CYP2D6, CYP2E1, and CYP3A4). In words: Cocktail probe assay in pooled HLMs, all 9 CYP isoforms together. In kind it is in vitro ADME, human. Particulars: 0–50 μM, 37°C 60 min. An outline of the steps: as §1

CYP2E1, sequence (P05181 whole entry): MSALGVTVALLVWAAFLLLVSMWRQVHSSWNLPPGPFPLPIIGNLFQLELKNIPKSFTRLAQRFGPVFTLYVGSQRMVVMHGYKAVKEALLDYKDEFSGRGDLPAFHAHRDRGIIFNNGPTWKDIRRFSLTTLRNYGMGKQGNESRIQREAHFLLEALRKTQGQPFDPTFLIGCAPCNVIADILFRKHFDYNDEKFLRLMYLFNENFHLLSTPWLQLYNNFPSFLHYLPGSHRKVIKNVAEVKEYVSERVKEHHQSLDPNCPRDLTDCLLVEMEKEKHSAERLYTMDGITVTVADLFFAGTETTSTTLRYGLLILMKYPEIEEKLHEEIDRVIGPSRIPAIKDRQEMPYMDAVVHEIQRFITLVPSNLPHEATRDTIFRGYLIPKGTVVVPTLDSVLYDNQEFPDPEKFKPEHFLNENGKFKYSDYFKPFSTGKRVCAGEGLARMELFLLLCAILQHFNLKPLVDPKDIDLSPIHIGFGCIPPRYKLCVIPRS
CYP2C9, sequence (P11712 whole entry): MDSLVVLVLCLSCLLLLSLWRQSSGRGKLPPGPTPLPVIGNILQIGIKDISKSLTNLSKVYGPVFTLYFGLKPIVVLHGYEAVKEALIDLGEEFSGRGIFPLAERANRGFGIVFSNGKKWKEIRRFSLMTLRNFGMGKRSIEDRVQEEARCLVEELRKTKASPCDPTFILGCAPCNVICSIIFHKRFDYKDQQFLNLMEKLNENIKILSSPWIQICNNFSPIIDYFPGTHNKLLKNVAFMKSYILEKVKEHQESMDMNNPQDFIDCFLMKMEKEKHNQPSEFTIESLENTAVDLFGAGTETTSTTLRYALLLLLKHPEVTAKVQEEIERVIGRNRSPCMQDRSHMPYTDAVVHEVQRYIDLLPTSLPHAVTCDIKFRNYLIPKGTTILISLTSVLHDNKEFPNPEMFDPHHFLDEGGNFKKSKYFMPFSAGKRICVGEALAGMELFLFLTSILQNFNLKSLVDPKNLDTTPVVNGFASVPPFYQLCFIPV

As for `CCCC(C(=O)OCCN(CC)CC)(c1ccccc1)c1ccccc1` [SKF-525A, 2-diethylaminoethyl-2,2-diphenylvalerate-HCl], the IC50 (in general, the concentration at which inhibition is half-maximal) is 2.1 µM in data set [1]; greater than 50 µM in [2]; 33.4 µM in data set [3]; greater than 50 µM in [4]; 3.5 µM in [5]; 26.5 µM in data set [6]. Further, the 50% inhibitory concentration (IC50) was 0.9 µM in [7] and greater than 50 µM in [8].
Regarding `CC(=O)Oc1c2oc3cc(O)c(O)cc3c2c(OC(C)=O)c2oc3cc(O)c(O)cc3c12` [Polyozellin, polyozellin], the “inhibitory effects on the activities of all 9 CYPs” value in data set [9] was “weak inhibitory effects”.
